Source: article PMC12753540 (Investigational New Drugs, 2025)
“And” between values parts separate entries of the source, which are not always exact repeats. Identical values can stand only once. Marks after values point to notes of the source that are not given here.

Key:
[1] = Phase 1 study: safety and tolerability; type: in vivo, human (Japanese patients with advanced solid tumors)
How it was run: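 Oral dosing was 240 mg BID on Days 1–7 (Cohort 1) or 160 mg BID on Days 1–14 (Cohort 2) of 28-day cycles, after a single dose on C0D1, using a rolling-6 escalation design. DLTs were assessed over Cycles 0 and 1. AEs were coded by MedDRA and graded by CTCAE v4.03. The TEAE window ran from first dose to 30 (+7) days after the last dose or discontinuation. Relatedness was judged by the investigator. Data were summarized descriptively for all patients who received ≥1 dose.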

[2] = tested on: advanced solid malignancies; test: Phase 1 study: antitumor activity; type: in vivo, human (Japanese patients); settings: for Best overall response: Complete response / Best overall response: Partial response: confirmed; for Best overall response: Stable disease: maintained ≥ 7 weeks from Cycle 1 Day 1; for Median PFS: Kaplan-Meier, data cutoff May 25, 2023
How it was run: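 Oral twice-daily dosing on Days 1–7 of 28-day cycles, after a single oral dose on C0D1 (4-day Cycle 0). Tumors were imaged by CT or MRI at baseline, then by the same method every 8 weeks (±1 week) until progression, per RECIST 1.1. CR/PR needed confirmation ≥4 weeks later, and SD had to last ≥7 weeks from C1D1. ORR was limited to measurable disease, with Clopper-Pearson 95% CI; PFS by Kaplan–Meier.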

[3] = Phase 1 study: plasma pharmacokinetics, non-compartmental analysis; type: in vivo, human (Japanese patients); settings: for tmax, Median (range) / Cmax / Vd/F / half-life: oral; for tmax, Median (range) / Cmax / Vd/F / half-life / Tmax: plasma; for Cmax / Vd/F / half-life / Tmax: human; for Vd/F: Arithmetic mean (SD); for half-life: t1/2, Arithmetic mean (SD); for Tmax: po, Median (range)
[4] = tested on: advanced solid tumors; settings: monotherapy, cited from earlier work
[5] = cited from earlier work
[6] = tested on: advanced gastric cancer, metastatic melanoma, non-small-cell lung cancer; settings: in combination with durvalumab; phase 2 studies; cited from earlier work
[7] = Cohort 1 240 mg BID (n = 6), Any grade
[8] = Cohort 2 160 mg BID (n = 6), Any grade
[9] = Multiple-dose administration, Cohort 1 240 mg BID (n = 6)
[10] = Multiple-dose administration, Cohort 2 160 mg BID (n = 6)
[11] = Single-dose administration, Cohort 1 240 mg (n = 6)
[12] = Single-dose administration, Cohort 2 160 mg (n = 6)
[13] = 160 mg, Single-dose administration, Cohort 2 160 mg (n = 6)
[14] = 240 mg, Single-dose administration, Cohort 1 240 mg (n = 6)

## C[C@@H]1COCCN1c1cc(C2([S@](C)(=N)=O)CC2)nc(-c2cc[nH]c3nccc2-3)n1 [ceralasertib]
[1]; Cohort 1 240 mg BID (n = 6)
  Any DLT: 1 (16.7)* n (%)
  Any SAE: 0 n (%)
  Any SAE related to treatment: 0 n (%)
  Any SAE related to treatment, Grade ≥ 3: 0 n (%)
  Any SAE, Grade ≥ 3: 0 n (%)
  Any TEAE: 6 (100) n (%)
  Any TEAE leading to death: 0 n (%)
  Any TEAE leading to discontinuation of ceralasertib: 1 (16.7)* n (%)
  Any TEAE leading to discontinuation of ceralasertib, Related to treatment: 1 (16.7)* n (%)
  Any TEAE leading to dose interruption of ceralasertib: 0 n (%)
  Any TEAE leading to dose interruption of ceralasertib, Related to treatment: 0 n (%)
  Any TEAE leading to dose reduction of ceralasertib: 1 (16.7) n (%)
  Any TEAE leading to dose reduction of ceralasertib, Related to treatment: 1 (16.7) n (%)
  Any TEAE, Grade ≥ 3: 1 (16.7)* n (%)
  Any TRAE: 5 (83.3) n (%)
  Any TRAE leading to death: 0 n (%)
  Any TRAE, Grade ≥ 3: 1 (16.7)* n (%)
[1]; [7]
  TEAE: Anemia: 3 n (%)
  TEAE: Constipation: 2 n (%)
  TEAE: Nausea: 3 n (%)
  TEAE: Neutrophil count decreased: 2 n (%)
  TEAE: Platelet count decreased: 2 n (%)
[1]; Cohort 2 160 mg BID (n = 6)
  Any DLT: 1 (16.7)^† n (%)
  Any SAE: 2 (33.3) n (%)
  Any SAE related to treatment: 1 (16.7)^† n (%)
  Any SAE related to treatment, Grade ≥ 3: 1 (16.7)^† n (%)
  Any SAE, Grade ≥ 3: 2 (33.3) n (%)
  Any TEAE: 6 (100) n (%)
  Any TEAE leading to death: 0 n (%)
  Any TEAE leading to discontinuation of ceralasertib: 0 n (%)
  Any TEAE leading to discontinuation of ceralasertib, Related to treatment: 0 n (%)
  Any TEAE leading to dose interruption of ceralasertib: 1 (16.7)^† n (%)
  Any TEAE leading to dose interruption of ceralasertib, Related to treatment: 1 (16.7)^† n (%)
  Any TEAE leading to dose reduction of ceralasertib: 1 (16.7)^† n (%)
  Any TEAE leading to dose reduction of ceralasertib, Related to treatment: 1 (16.7)^† n (%)
  Any TEAE, Grade ≥ 3: 2 (33.3) n (%)
  Any TRAE leading to death: 0 n (%)
  Any TRAE, Grade ≥ 3: 1 (16.7)^† n (%)
[1]; [8]
  TEAE: Anemia: 4 n (%)
  TEAE: Nausea: 4 n (%)
  TEAE: Platelet count decreased: 4 n (%)
  TEAE: White blood cell count decreased: 3 n (%)
[1]; both cohorts, 12 patients treated
  Patients with grade ≥ 3 treatment-emergent adverse event: 3 patients
[1]; monotherapy, both regimens
  Overall tolerability: well tolerated with an acceptable safety profile
[1]; of 12 patients enrolled
  Patients with low grade (grade ≤ 2) events only: 9 patients
[2]; Cohort 1 240 mg BID (n = 6)
  Best overall response: Not evaluable: 1 (16.7) n (%)
  Best overall response: Not evaluable, No post-baseline assessment: 1 (16.7) n (%)
  Best overall response: Objective response: 0 n (%)
  Best overall response: Progressive disease: 3 n (%) and 3 (50.0) n (%)
  Best overall response: Complete response: 0 n (%)
  Best overall response: Partial response: 0 n (%)
  Best overall response: Stable disease: 2 n (%) and 2 (33.3) n (%)
[2]; Cohort 1 240 mg BID
  Median PFS: 2.1 months
[2]; Cohort 2 160 mg BID (n = 6)
  Best overall response: Not evaluable: 0 n (%)
  Best overall response: Not evaluable, No post-baseline assessment: 0 n (%)
  Best overall response: Objective response: 0 n (%)
  Best overall response: Progressive disease: 2 n (%) and 2 (33.3) n (%)
  Best overall response: Complete response: 0 n (%)
  Best overall response: Partial response: 0 n (%)
  Best overall response: Stable disease: 4 n (%) and 4 (66.7) n (%)
[2]; Cohort 2 160 mg BID
  Median PFS: 3.3 months
[2]; both cohorts in total, 12 patients
  Patients with best objective response of stable disease: 6 patients
[3]; [9]
  AUCss, Geometric mean (CV%): 94,970 (20.38) ng x h/mL
  AUCss,last, Geometric mean (CV%): 92,140 (20.55) ng x h/mL
  CLss/F, Arithmetic mean (SD): 2.568 (0.4725) L/h
  Css,max, Geometric mean (CV%): 11,970 (16.26) ng/mL
[3]; Multiple-dose administration, Cohort 1 240 mg BID (n = 6), Cycle 1 Day 7
  tss,max, Median (range): 1.97 (0.95–2.83) h
[3]; [10]
  AUCss, Geometric mean (CV%): 57,400 (17.41) ng x h/mL
  AUCss,last, Geometric mean (CV%): 56,020 (17.05) ng x h/mL
  CLss/F, Arithmetic mean (SD): 2.822 (0.4864) L/h
  Css,max, Geometric mean (CV%): 8132 (16.01) ng/mL
[3]; Multiple-dose administration, Cohort 2 160 mg BID (n = 6), Cycle 1 Day 8
  tss,max, Median (range): 1.87 (0.52–2.92) h
[3]; [11]
  AUC(0–12), Geometric mean (CV%): 54,260 (12.8) ng x h/mL
  AUCinf, Geometric mean (CV%): 102,800 (20.67) ng x h/mL
  AUClast, Geometric mean (CV%): 100,700 (19.14) ng x h/mL
  CL/F, Arithmetic mean (SD): 2.4 L/h and 2.375 (0.4926) L/h
  Vz/F, Arithmetic mean (SD): 40.47 (7.307) L
  t1/2, Arithmetic mean (SD): 12.24 (3.472) h
  tmax, Median (range): 2.04 (1.98–3.97) h
[3]; [12]
  AUC(0–12), Geometric mean (CV%): 39,160 (16.33) ng x h/mL
  AUCinf, Geometric mean (CV%): 71,440 (29.19) ng x h/mL
  AUClast, Geometric mean (CV%): 69,120 (25.54) ng x h/mL
  CL/F, Arithmetic mean (SD): 2.3 L/h and 2.318 (0.6707) L/h
  Vz/F, Arithmetic mean (SD): 43.03 (8.284) L
  tmax, Median (range): 1.92 (0.85–2.13) h
[3]; 160 mg
  Cmax: 6550 ng/mL
[3]; 160 mg, Vss/F, Multiple-dose administration, Cohort 2 160 mg BID (n = 6)
  Vd/F: 35.3 L
[3]; [13]
  half-life: 13.9 h
  Tmax: 1.9 h
[3]; 240 mg
  Cmax: 7670 ng/mL
[3]; 240 mg, Vss/F, Multiple-dose administration, Cohort 1 240 mg BID (n = 6)
  Vd/F: 33.8 L
[3]; 240 mg, Vz/F, Single-dose administration, Cohort 1 240 mg (n = 6)
  Vd/F: 40.5 L
[3]; [14]
  half-life: 12.2 h
  Tmax: 2 h
[3]; multiple administrations at 160 mg or 240 mg
  Accumulation of ceralasertib in plasma: up to 1.8 fold
[3]; range across both cohorts, multiple dosing
  Arithmetic mean TCP: 0.82–0.94
[3]; single and multiple dosing, 160 mg and 240 mg
  Dose proportionality of exposure: A trend suggesting a dose-proportional increase in exposure
[4]; 39 of 66 evaluable patients
  Disease control (evaluable patients): 59%
[4]; 66 evaluable patients
  Confirmed partial response: 5 n
  Stable disease or unconfirmed PR: 34 n
[5]; Caucasian patients, PATRIOT study
  Median tmax: 0.5 to 4 h
[5]; PATRIOT studies, at higher doses
  Mean t1/2 after single dosing: 11.2 to 12.8 h
[6]
  Objective response rates (ORR): 14 to 31%
